# KCC2 mod: KCC2 (human) Cl- transport modulation | Q9H2X9 | KCC2 cells, thallium flux FluoZin-2 fluorescence | B-score of Tl+ flux slope (higher = more flux/activation; lower = inhibition) at 10 µM | 2.2% of 190,000 active | AID 1456;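 active = thallium flux slope and its plate-corrected score both differing from the plate sample mean at a set confidence after two filtering rounds, in either direction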;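 note: slope of fluorescence scaled to starting intensity during 10 to 20 s after thallium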
# Target sequence (Q9H2X9 whole entry, looked up): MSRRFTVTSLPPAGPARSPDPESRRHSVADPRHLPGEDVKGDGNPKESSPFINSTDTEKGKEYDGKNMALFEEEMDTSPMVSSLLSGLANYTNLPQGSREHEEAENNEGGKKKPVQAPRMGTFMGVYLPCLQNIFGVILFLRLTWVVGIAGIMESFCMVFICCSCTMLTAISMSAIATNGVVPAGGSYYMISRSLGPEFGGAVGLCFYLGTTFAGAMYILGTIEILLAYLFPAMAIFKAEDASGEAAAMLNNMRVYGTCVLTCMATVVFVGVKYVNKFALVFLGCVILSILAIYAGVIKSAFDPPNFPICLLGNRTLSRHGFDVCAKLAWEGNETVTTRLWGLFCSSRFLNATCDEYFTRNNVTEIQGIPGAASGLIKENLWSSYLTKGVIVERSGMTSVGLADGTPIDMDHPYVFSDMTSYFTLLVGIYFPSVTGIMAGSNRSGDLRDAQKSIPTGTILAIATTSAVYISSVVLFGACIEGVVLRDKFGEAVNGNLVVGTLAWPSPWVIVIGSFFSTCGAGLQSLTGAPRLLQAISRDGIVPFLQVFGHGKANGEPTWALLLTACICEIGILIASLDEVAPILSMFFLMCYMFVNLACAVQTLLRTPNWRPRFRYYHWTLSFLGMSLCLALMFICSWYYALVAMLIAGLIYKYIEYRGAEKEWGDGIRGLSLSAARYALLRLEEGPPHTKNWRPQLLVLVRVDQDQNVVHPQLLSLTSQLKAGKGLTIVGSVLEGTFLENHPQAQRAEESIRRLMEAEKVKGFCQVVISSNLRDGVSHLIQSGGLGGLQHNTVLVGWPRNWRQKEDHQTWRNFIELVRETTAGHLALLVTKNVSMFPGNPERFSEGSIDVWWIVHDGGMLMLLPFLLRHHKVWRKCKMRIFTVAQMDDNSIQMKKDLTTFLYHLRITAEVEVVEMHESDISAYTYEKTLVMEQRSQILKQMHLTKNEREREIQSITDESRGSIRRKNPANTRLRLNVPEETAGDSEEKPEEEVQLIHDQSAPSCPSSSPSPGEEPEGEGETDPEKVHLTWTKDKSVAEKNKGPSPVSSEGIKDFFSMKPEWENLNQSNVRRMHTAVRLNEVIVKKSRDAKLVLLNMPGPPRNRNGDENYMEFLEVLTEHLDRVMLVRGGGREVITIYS
# PMI act hi M6P: activators of human phosphomannose isomerase at near-saturating mannose 6-phosphate | coupled PMI enzyme assay, resazurin fluorescence, 20 min; stronger effect = higher value; 1 = untreated enzyme, 0 = substrate-free blank | AID 1216 | 0.34% of 190,000 active | activation factor at 20 µM;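 active = activation factor of 2 or more at 20 µM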
#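 Test system: human phosphomannose isomerase with PGI, G6PDH, diaphorase coupling enzymes; amount: 15 ng/mL PMI; incubation: enzyme reaction with compound 20 min at room temperature; technique: resorufin fluorescence (Ex 544/Em 590 nm) from resazurin via diaphorase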
# ABCB1 block: blocks JC-1 efflux by human ABCB1 transporter | P08183 | CCRF-Adr cells, flow cytometry | inhibition, % at 6.6 µM | 0.067% of 190,000 active | AID 1326; in the data active = inhibition above about 40%;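 note: 0% = vehicle and 100% = reference inhibitor; higher value means more JC-1 retained so stronger ABCB1 efflux block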
# PMI activator: increases human mannose-6-phosphate isomerase activity. P34949. purified human PMI, coupled resazurin fluorescence, 20 min; stronger effect = higher value; 1 = vehicle control, 0 substrate-free wells. activation factor at 20 µM. 0.005% of 190,000 active;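 active = activation factor of 2 or more at 20 µM, relative to plate controls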
# ROMK mod: human ROMK K+ channel modulation, primary screen | 2% of 130,000 active | Tet-inducible ROMK, thallium flux fluorescence; actives lie on both sides | B-score at 10 µM;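 active = signal ratio slope over the read window, or its plate-corrected B-score, at least 3 SD from the plate mean, either direction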;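 note: B-score of the F/F0 ratio slope over 7 to 12 s after thallium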
# ABCG2 inh: blocks JC-1 efflux by human ABCG2 transporter | Q9UNQ0 | IgMXP3 cells, flow cytometry | inhibition, % at 6.6 µM | 0.1% of 190,000 active | AID 1325;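 active = inhibition above 80%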;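 note: 0% = DMSO and 100% = nicardipine control wells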
#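 Times: 10 min at 25 °C | Test system: Two drug-resistant human cell lines, ABCG2 and ABCB1 | Quantity: 3 million cells/mL final, two lines in 1:1 ratio | Signal: Flow cytometry, 530 nm JC-1 signal | Dosing: Compound at 6.6 µM | Controls: Nicardipine and DMSO wells | Reagent: JC-1 as fluorescent efflux pump substrate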
# KCC2 secondary: confirmation of human KCC2 transport modulators. normalised thallium flux (F/F0 slope) at 10 µM. 15% of 3,700 active. AID 1713. HEK293-KCC2, thallium flux, FluoZin2 fluorescence; stronger effect = higher value. shares compounds with KCC2 mod;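 active = thallium flux slope above the same plate's solvent-only control mean plus 3 SD; inconclusive = the two replicate wells disagree; inactive = no significant difference from solvent-only control wells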
# KCC2 bumet counter: bumetanide-insensitive thallium flux in KCC2 cells with ouabain, counter-screen; shares compounds with KCC2 mod; HEK293-KCC2 + bumetanide/ouabain, thallium flux FluoZin2; stronger effect = higher value; normalized thallium flux at 10 µM; 49% of 3,700 active;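 active = thallium entry rate above the same plate's blocked-transporter control wells by more than 3 SD; inconclusive = the two repeat wells disagree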;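 note: raw slope of fluorescence over initial fluorescence between 10 and 20 s after thallium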
# KCC2 sec2: KCC2 (human) modulation, second secondary assay. AID 1715. HEK293-KCC2, thallium flux FluoZin2 fluorescence; actives lie on both sides; F/F0 rise rate, 10–20 s post-thallium. shares compounds with KCC2 mod. 23% of 3,700 active. normalized thallium flux at 10 µM;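 active = thallium flux slope more than 3 SD above or below the plate's solvent-only control mean, mostly below; inconclusive = the two repeat wells disagreed; inactive = no significant shift from solvent-only controls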;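 note: raw slope with 0.1% DMSO as baseline and bumetanide as block control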
# HEK counter1: counter-screen for KCC2 modulators: effect in parental HEK293 cells; thallium flux rate (normalised fluorescence) at 10 µM; thallium flux FluoZin2, ouabain; baseline-ratio fluorescence slope, 10–20 s after thallium; 46% of 3,700 active; shares compounds with KCC2 mod;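 active = thallium flux rate significantly above the same plate's solvent-only control wells, beyond their mean plus 3 SD; inconclusive = the two replicate wells gave conflicting results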
# KCC2 retest ouab: KCC2 (human) modulation, ouabain retest; 48% of 3,700 active; raw Tl+ flux slope (below DMSO = inhibition, above = activation) at 10 µM; AID 1717; shares compounds with KCC2 mod; HEK293-KCC2, thallium flux FluoZin2 fluorescence; bidirectional: low = inhibitor, high = activator;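 active = thallium flux slope beyond 3 SD from same-plate DMSO control mean in most replicates, usually higher, sometimes lower; inconclusive = repeat tests gave conflicting results; inactive = no significant difference from controls in most replicates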;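 note: slope of initial-normalized fluorescence between seconds 10 and 20 after thallium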
# HEK293 Tl flux2: counter-screen for KCC2 modulators: effect in parental HEK293 cells | thallium flux slope at 10 µM | 33% of 3,700 active | shares compounds with KCC2 mod | AID 1718 | thallium flux FluoZin-2 fluorescence slope;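 active = thallium flux slope above the same plate's solvent-control mean plus 3 SD in both duplicate wells; inconclusive = duplicate wells that disagreed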;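 note: run without ouabain in cells lacking the KCC2 cotransporter; slope of fluorescence scaled to its starting value between 10 and 20 s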
# Active calls of the source: *; ? = inconclusive; . = no result given. Rows were chosen to be rich in hits. Some 3.3% of all compounds tested hit in one or more screens of this group.
SMILES,KCC2 mod,PMI act hi M6P,ABCB1 block,PMI activator,ROMK mod,ABCG2 inh,KCC2 secondary,KCC2 bumet counter,KCC2 sec2,HEK counter1,KCC2 retest ouab,HEK293 Tl flux2
Oc1c(N=NC(=S)Nc2ccccc2F)c2ccccc2n1Cc1ccc(Cl)cc1,2.34,1,-0.3,1,0.705,1.3,.,.,.,.,.,.
CC1Cc2ccccc2N1C(=S)NC(=O)c1ccco1 (centres undefined),26.4*,1.1,-1.9,1,0.573,-11.0,0.0116*,0.0563*,0.0424*,0.0386*,0.0485*,0.0293*
O=C(CSc1ncnc2c(-c3ccc(Cl)cc3)nsc12)c1ccccc1,.,1.3,-0.1,1.2,0.0183,8.1,0.0135*,0.028*,0.029,0.0182*,?,0.0105*
O=C1N(Cc2ccc(F)cc2)CCN1c1ccc(F)cc1,-3.34*,1,-0.2,0.9,0.309,15.5,0.00665,?,0.0304,0.0112*,?,0.0116
COc1cc(C2c3c(oc4ccccc4c3=O)C(=O)N2c2nccs2)ccc1O (centres undefined),0.429,.,.,.,0.195,.,.,.,.,.,.,.
Cc1cc(OCCCCn2ccnc2)cc(C)c1Cl,0.727,1,1.8,1.1,-1.66,11.0,.,.,.,.,.,.
COc1ccc(S(=O)(=O)Nc2cc(C)ccc2OC)cc1C,0.263,1,0.5,0.9,.,2.3,.,.,.,.,.,.
CN1C(=O)C(=O)N(CC(=O)N2CCc3ccccc32)C1=O,0.0322,1,0.7,1,0.936,1.5,.,.,.,.,.,.
COc1ccc(/C=C2\SC(=O)N(CCNC(=O)C3CC(=O)N(c4ccccc4)C3)C2=O)cc1 (centres undefined),0.00596,1.1,1.3,1.1,.,4.8,.,.,.,.,.,.
Cc1ccc(-n2ncc3c(SCc4cccc(C)c4)ncnc32)cc1,6.56*,1,-0.1,0.9,.,-0.7,0.00737,0.022*,0.0416*,0.0225*,0.0312*,0.0262*
C/C(=N\NC(=S)NCc1ccccc1)c1ccccc1,7.77*,0.9,0.6,0.9,-1.01,30.6,0.0105,0.0425*,0.0306,0.0146*,0.0697*,0.0105
COc1cccc(-c2nnc(NC(=O)c3cccc(F)c3)o2)c1,33.1*,.,.,.,.,.,?,0.103*,0.0883*,0.0854*,0.0921*,0.0834*
CC(C)COc1ccc(CNC(=S)N/N=C/c2ccc([N+](=O)[O-])cc2)cc1,-0.846,1,1.2,1,0.0937,5.5,.,.,.,.,.,.
Oc1c(N=NC(=S)Nc2ccccc2F)c2ccccc2n1Cc1ccccc1F,11.2*,1.1,0.3,1.1,-0.123,0.6,0.00553,0.034*,0.0337,0.0117*,0.0255*,?
CCCCNC(=O)[C@H](CSCc1ccccc1)N1Cc2ccccc2C1=O,-2.63*,0.8,3.5,0.8,-2.05,6.2,?,0.00554,0.0316,0.00777,0.0171*,0.0101
Cc1ccc(C)c(C(=O)NC(C)CCc2ccccc2)c1 (centres undefined),-3.49*,1.1,1.1,1.2,-0.0134,3.3,0.00748,0.00437,0.0253*,0.00744,?,0.01
Cc1ccc(C(=O)NNC(=O)CSc2nnc3c(n2)[nH]c2ccc(C)cc23)cc1,5.39*,1.1,0.1,1,-0.349,0.9,0.00647,0.00432,0.0315,0.00727,0.0185,0.0106
Fc1cc(F)c(C2SCCN2C(=S)Nc2cccc(C(F)(F)F)c2)c(F)c1 (centres undefined),-0.254,.,.,.,0.0316,.,.,.,.,.,.,.
O=C(Nc1ccccc1)/C(=C\c1ccncc1)NC(=O)c1ccccc1,5.44*,1.1,1.1,1,0.866,12.5,0.0152,0.00509,0.0274,?,0.0169,0.0112
O=C(CCN1C(=O)c2cccnc2C1=O)NC1CCCCCC1,.,0.9,0.2,0.9,.,0.9,.,.,.,.,.,.
O=C(Nc1ccc2c(c1)Cc1ccccc1-2)c1ccco1,.,0.9,-0.9,0.9,0.555,18.4,?,0.0497*,0.0324,0.0229*,0.0282,0.0135*
N=C1SCC(=O)N1c1ncc(Cc2cccc(Cl)c2)s1,8.07*,.,-0.2,.,-0.301,-1.4,?,0.0189*,0.032,0.0203*,0.0311*,?
CS(=O)(=O)N1CC(C(=O)NC2CC2)Oc2ccc(Cl)cc21 (centres undefined),.,1.1,0.0,1.1,.,0.0,.,.,.,.,.,.
O=C(CCc1nc2ccccc2s1)N1CCN(S(=O)(=O)c2cccs2)CC1,-4.11*,1,0.4,1,-0.813,0.4,0.00704,0.00528,0.0377,0.00405,0.0181,0.011
Cn1c(/N=C/c2ccc3c(c2)OCO3)nc2ccccc21,-3.13*,1.1,0.4,1.1,0.555,1.4,0.00749,0.00442,?,0.00732,0.0171*,0.0101
SMILES,KCC2 mod,PMI act hi M6P,ABCB1 block,PMI activator,ROMK mod,ABCG2 inh,KCC2 secondary,KCC2 bumet counter,KCC2 sec2,HEK counter1,KCC2 retest ouab,HEK293 Tl flux2
CN1CCN(c2cc(C(F)(F)F)nc3ccc(F)cc23)CC1,-0.00351,.,.,.,0.552,.,.,.,.,.,.,.
CC(C(=O)NCc1ccco1)n1cc([N+](=O)[O-])cn1 (centres undefined),2.31,1,0.0,1.1,0.117,-1.9,.,.,.,.,.,.
Cc1ccc(OCC(=O)NC(=S)Nc2ccc(Br)c(C)n2)cc1,.,1,0.3,1,.,1.0,.,.,.,.,.,.
O=C(CN1C2=NCCCN2c2ccccc21)c1ccc(Cl)cc1Cl,0.732,1.1,0.1,1.1,-2.4,0.2,.,.,.,.,.,.
O=C1CCN(c2ccc([N+](=O)[O-])cc2F)CC1,0.321,0.8,0.7,0.9,-0.0256,5.2,.,.,.,.,.,.
Cc1cccc[n+]1CCCCCCCCCC[n+]1ccccc1C,-0.0889,.,0.6,.,0.306,2.9,.,.,.,.,.,.
Cc1ccc2c(c1)SC1=NC(c3ccccc3)(C(F)(F)F)NC(=O)N12 (centres undefined),0.829,1,0.3,1.1,.,0.7,.,.,.,.,.,.
